Assay outcomes: PubChem BioAssay, several laboratories
Rows were chosen to be rich in hits. Some 2.9% of all compounds tested hit in one or more screens of this group.
ABHD5-PLIN5 inh: ABHD5-PLIN5 protein interaction inhibition | 360,000 tested, 0.78% active | inhibition, % at 4 µM | Q00G26+Q8WTS1 | Split G. princeps luciferase complementation, luminescence, 4 h | AID 602281;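 active = inhibition above the mean inhibition across every tested compound plus 3 SD, cut at about 22% in these data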;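 also: 0% = DMSO only wells and the 100% control is not disclosed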
PRMT1 FP inh: blocks human protein arginine methyltransferase 1; inhibition, % at 2.79 µM; Q99873; recombinant PRMT1, activity-based probe fluorescence polarization; AID 652257; 370,000 tested, 1.3% active;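 active = inhibition above about 21% made by adding two undisclosed values, limit read from the data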
A3A deaminase: inhibitors of human APOBEC3A DNA deaminase. P31941. recombinant A3A, FAM/TAMRA ssDNA deamination fluorescence. inhibition, % at 20 µM. 330,000 tested, 0.41% active. AID 493011;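 active = at least 40% inhibition at 20 µM here, with at most 30% in a related deaminase screen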;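 also: plate controls were A3A with DMSO for no effect and wells lacking A3A enzyme for full effect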
Target sequence (P31941 whole entry, looked up): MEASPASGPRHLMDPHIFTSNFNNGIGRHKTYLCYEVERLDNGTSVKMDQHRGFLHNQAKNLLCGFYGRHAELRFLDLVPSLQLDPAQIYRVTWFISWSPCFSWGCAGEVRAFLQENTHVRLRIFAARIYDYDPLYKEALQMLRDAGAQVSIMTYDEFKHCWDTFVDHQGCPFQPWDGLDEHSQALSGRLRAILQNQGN
NS3 helicase inh: blocks Hepatitis C virus NS3 helicase unwinding; NS3 helicase DNA unwinding, Cy5 molecular beacon fluorescence; inhibition, % at 10.9 µM; 290,000 tested, 0.56% active;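 active = inhibition above the mean of all tested compounds plus 3 SD, set per campaign, cut at about 35% in these data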;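 also: 0% = DMSO wells and 100% = thioflavine S control wells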
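Control set: DMSO versus 110 µM thioflavine S; Material: NS3 helicase fragment of HCV; Measured by: Cy5 fluorescence at 0 and 60 min, beacon hairpin quenching; Read-out basis: percent inhibition from t60/t0 fluorescence ratio; Times: reaction time 60 min, 25 °C; Repeats: single replicate; Compound dosing: single dose, 10.9 µM nominal final, DMSO 0.8% final.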
APOBEC3G inh: blocks human APOBEC3G single-stranded DNA deamination | inhibition, % at 20 µM | Q9HC16 | AID 493012 | 330,000 tested, 0.28% active | recombinant A3G, ssDNA deamination FAM/TAMRA fluorescence;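 active = inhibition of at least 40% at 20 µM, with no more than 30% in the related APOBEC3A deaminase screen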;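 also: plate controls were DMSO wells with A3G for no effect and wells lacking A3G enzyme for full effect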
Target sequence (Q9HC16 whole entry, looked up): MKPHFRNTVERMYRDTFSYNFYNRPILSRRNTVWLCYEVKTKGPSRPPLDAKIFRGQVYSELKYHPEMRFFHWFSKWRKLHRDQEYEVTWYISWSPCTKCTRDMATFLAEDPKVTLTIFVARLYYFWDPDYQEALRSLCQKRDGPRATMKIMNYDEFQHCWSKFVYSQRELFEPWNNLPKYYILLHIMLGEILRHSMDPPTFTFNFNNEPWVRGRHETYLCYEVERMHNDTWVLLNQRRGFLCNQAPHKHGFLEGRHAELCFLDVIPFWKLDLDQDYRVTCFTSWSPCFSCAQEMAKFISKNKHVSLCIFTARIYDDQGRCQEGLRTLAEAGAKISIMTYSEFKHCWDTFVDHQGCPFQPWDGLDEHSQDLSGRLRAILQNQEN
core dimer inh: HCV core protein dimerization inhibition; TR-FRET GST/Flag-core106 dimerization, 1536-well; inhibition, % at 5 µM; 300,000 tested, 0.33% active; AID 1899;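 active = inhibition above the mean of all tested compounds plus 3 SD, set per screening campaign, cut at about 45% in these data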
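Material: Tagged HCV core106 pair (GST and Flag) | Amount: GST-core106 13.5 nM, Flag-core106 17 nM | Medium: KF-containing HEPES buffer, pH 7.45, DTT, CHAPS, BSA | Reagent: Eu donor and XL665 acceptor anti-tag antibodies | Schedule: 4 h at 22.5 °C | Technique: Time-resolved FRET, ex 340 nm, em 617 and 671 nm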
PRMT1 inh conf: confirmation of human PRMT1 inhibitors; shares compounds with PRMT1 FP inh; recombinant His-PRMT1, activity-based probe fluorescence polarization; inhibition, % at 2.79 µM; 3,300 tested, 42% active;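 active = mean inhibition across replicates above the hit cutoff derived for the earlier primary screen, cut at about 22% in these data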
The depositor's hits bear a star; x = no result shown.

SMILES	ABHD5-PLIN5 inh	PRMT1 FP inh	A3A deaminase	NS3 helicase inh	APOBEC3G inh	core dimer inh	PRMT1 inh conf
O=C(CSc1ccccc1)Nc1cccc(S(=O)(=O)N2CCCC2)c1	1	1	1	-9	-3	-4	x
O=C(CSc1nccc(=O)[nH]1)Nc1ccc(S(=O)(=O)N2CCOCC2)cc1	-10	49*	0	4	-8	0	9
CC(=O)C(=Nc1cccc(Cl)c1)NNc1ccccc1C	-13	83*	-2	x	-3	4	3
CC(=O)Nc1ccccc1O	4	-1	0	6	-7	0	x
Cc1ccc(NC(=O)/C=C\C(=O)O)c([N+](=O)[O-])c1	9	65*	-3	-4	-7	-9	-1
CCOC(=O)C1=C(CSc2nc(-c3ccccc3)ccc2C#N)OC(N)=C(C#N)C1c1ccc(OC)cc1 (centres undefined)	-7	48*	-13	21	-14	44	10
O=C([C@@H]1CCCN1C1=NS(=O)(=O)c2ccccc21)N1CCN(c2ccccc2)CC1	-8	1	x	x	x	x	x
Oc1c(C=Nc2cccc3cccnc23)sc2ccccc12	x	31*	-10	7	-25	-17	32*
CCC1OC2(C)OC(=N)C1(C#N)C(C#N)(C#N)C2c1ccccc1 (centres undefined)	-4	5	-3	9	-6	3	x
COCC1CCN(Cc2c(C(=O)N3CCOCC3)nc3c(C)cccn23)C1 (centres undefined)	5	0	x	x	x	x	x
CCOC(=O)c1ccc(N2C(=O)CC(N3CCC(O)(c4ccc(Cl)cc4)CC3)C2=O)cc1 (centres undefined)	2	50*	-4	30	-10	4	17
OCCn1c(-c2ccc3c(c2)OCO3)csc1=Nc1ccccc1	-8	32*	-1	-8	-5	-10	1
CCN(CC)C(=O)c1ccccc1NS(=O)(=O)c1cccs1	7	-2	-5	5	-7	-10	x
COc1cccc(CNc2nc3cc(-c4ccccc4)sc3c(=O)n2C)c1	-1	-2	x	x	x	x	x
Cc1cc(C)c(C(=O)c2ccccc2C(=O)O)c(C)c1	-1	x	x	x	x	x	x
COC(=O)[C@]1(Cc2ccccc2)NC=C(C(=O)c2ccccc2)[C@@H]1c1cccs1	x	2	x	x	x	x	x
COc1cc(CNCCO)cc(Cl)c1OCc1ccccc1Cl	9	6	-6	-50	-12	-3	x
CCOC(=O)C1CCCN(C2CC(=O)N(c3cccc(C)c3)C2=O)C1 (centres undefined)	3	63*	3	-8	-7	1	10
CCCCCCCCCCCCCC(=O)NO	5	-4	x	x	x	x	x
COc1ccc(C(=O)Nc2cc(C(=O)c3ccccc3)c(C)oc2=O)cc1	37*	57*	-3	0	2	4	3
O=C(NC(Cc1c[nH]c2ccccc12)C(=O)OCC(=O)c1cccc2ccccc12)c1cccs1 (centres undefined)	-1	50*	-2	-10	-2	11	-1
Cc1ccc(OC(C)C(=O)Nc2cccc(S(=O)(=O)N3CCCCCC3)c2)cc1 (centres undefined)	-1	0	x	x	x	x	x
CCC(=O)N1CCN(c2ccnc3cc(Cl)ccc23)CC1	2	5	3	3	2	-1	x
NS(=O)(=O)c1ccc(-c2ccc(/C=C3\NC(=S)NC3=O)o2)cc1	18	53*	0	-2	-3	-29	27*
CN1CCN(c2ncnc3c2ncn3[C@H]2CN(Cc3ccc(F)cc3)C[C@@H](CO)O2)CC1	0	-3	x	x	x	x	x
SMILES	ABHD5-PLIN5 inh	PRMT1 FP inh	A3A deaminase	NS3 helicase inh	APOBEC3G inh	core dimer inh	PRMT1 inh conf
CCCCCCCCN1C(=O)[C@@H](CC(=O)NCCCN2CCCC2=O)C[C@@]2(C(=O)OC)C1=C[C@H](C(C)(C)C)O[C@@H]2C	x	1	x	x	x	x	x
CC(=O)c1c(N2CCN(C)CC2)nc(=S)n(Cc2ccccc2)c1C	-5	39*	-6	-8	-3	-7	-5
CC[C@@]1(C(=O)OC)N[C@H](CN(C)S(=O)(=O)c2ccc(-c3ccccc3)cc2)[C@@H]2C(=O)N(Cc3ccccc3)C(=O)[C@@H]21	-1	0	-2	x	0	x	x
COc1ccc(CNS(=O)(=O)/C=C/c2ccc(OC)cc2CNC(=O)OC(C)(C)C)cc1	x	-2	x	x	x	x	x
O=c1[nH][nH]c2c1[C@@H](c1ccc(F)cc1)O[C@H](C1CCCCC1)C2	10	3	x	x	x	x	x
COCC(=O)N[C@H]1C=C[C@@H](CC(=O)NCc2ccccc2OC)O[C@@H]1CO	0	3	x	x	x	x	x
Cc1cc(-n2c(C)cc(C(=O)CSc3ccccn3)c2C)no1	1	26*	-4	x	-6	x	18
COc1ccc(CNC(=O)Nc2nc(C(N)c3ccccc3)cs2)cc1 (centres undefined)	-7	0	x	x	x	x	x
O=C1CCCC2=C1Sc1ccccc1N2	0	37*	-4	-9	-12	-23	17
O=C1NC[C@@H](CCCCN2CCN(CCc3ccc(O)cc3)C(=O)C2=O)N(CCc2ccc(O)cc2)C1=O	-14	2	x	x	x	x	x
O=C1OC(/C(=C\NCc2ccccc2)[N+](=O)[O-])c2ccccc21 (centres undefined)	3	4	2	-1	-1	0	x
Oc1ccc(C[C@H]2CNC(=S)N2CC2CCCN2C[C@H](Cc2ccc(O)cc2)N2C[C@H](Cc3ccccc3)N(CC3CCCCC3)C2=S)cc1 (some centres undefined)	3	-2	x	x	x	x	x
Cc1cc(NC(=O)CSc2sc3c(O)cc(=O)[nH]c3c2C#N)ccc1Br	4	30*	12	26	0	-38	5
COc1ccc(NC(=O)CC2Sc3ncnn3C2=O)cc1 (centres undefined)	10	86*	5	2	26	5	25*
CCCC(=O)N(c1ccc2oc(=O)sc2c1)S(=O)(=O)c1cccs1	17	85*	-4	14	-13	3	37*
O=C(O)c1ccc(N2C(=O)CC(N3CCC(c4nc5ccccc5[nH]4)CC3)C2=O)cc1 (centres undefined)	4	9	-1	-5	-5	-7	x
CN(C)CCCNC(=O)/C(=C\c1ccc(-c2cccc([N+](=O)[O-])c2)o1)NC(=O)c1ccccc1	14	-4	2	-52	-5	-30	x
Cc1cccc(/C=N/n2c(COc3ccccc3)n[nH]c2=S)c1	-6	28*	-2	21	3	x	13
COC(=O)c1c(C(=O)OC)c(-c2ccc(Cl)c(Cl)c2)n2c1CCC2	-1	x	1	-2	-4	5	x
CCOC(=O)C1=C(O)/C(=C\c2ccc(CNS(=O)(=O)c3ccc(Br)cc3)o2)N=C1C	13	34*	19	34	10	13	15
Cc1c(Nc2cc(N3CCOCC3)c3nonc3c2[N+](=O)[O-])c(=O)n(-c2ccccc2)n1C	x	x	x	-4	x	-3	x
Cc1nc2ccc(NS(=O)(=O)c3ccc(Br)cc3)cc2s1	-4	7	-1	x	-6	x	x
